According to ChEMBL document CHEMBL4196034, “Family-wide analysis of aminoacyl-sulfamoyl-3-deazaadenosine analogues as inhibitors of aminoacyl-tRNA synthetases” (Eur J Med Chem, 2018):
Active and inactive are the calls of the source. The rule behind the calls is not given here.

How the values were obtained:
Escherichia coli K-12 = test: (§1) Inhibition of Glycyl-tRNA synthetase in Escherichia coli K-12 BW28357 S30 extract assessed as reduction in tRNA aminoacylation at 2.5 uM preincubated for 5 mins followed by Escherichia coli tRNA and 14C-labeled glycine addition measured after 5 mins by liquid scintillation counting method
Method in brief: (§2)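 E. coli K-12 BW28357 cells were grown in LB to A600 0.5, washed in 20 mM Tris.HCl, 10 mM MgCl2, 100 mM KCl, pH 8.0, then sonicated in the same buffer plus 1 mM DTT. The lysate was spun at 15,000 g. Inhibitor (2.5 µM) was preincubated with extract for 5 min. Aminoacylation mix: 30 mM Tris pH 8.0, 5 g/L E. coli tRNA, 3 mM ATP, 8 mM MgCl2, 40 µM 14C-amino acid. Reaction ran at room temperature. TCA precipitation after 5 min, then scintillation counting. Activity was expressed relative to the no-compound control, average of three experiments.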

[1] = Inhibition of Escherichia coli BL21(DE3) Glycine-tRNA synthetase alpha subunit/Glycine-tRNA synthetase beta subunit assessed as reduction in tRNA aminoacylation preincubated for 10 mins with Escherichia coli tRNA and 14C-labeled glycine followed by ATP addition by liquid scintillation counting method; conditions: read-out: Ki(app)
Method in brief: (§3)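 Purified E. coli aaRS, expressed in Rosetta 2 (DE3) pLysS: ileRS 50 nM, tyrRS 0.5 nM, leuRS 2.5 nM, aspRS, serRS and glyRS 2 nM each. Buffer was 20 mM Tris, 100 mM KCl, 10 mM MgCl2, 5 mM β-mercaptoethanol, pH 7.5. Enzyme was preincubated 10 min at 37°C with serially diluted compound, 50 µM 14C-amino acid, 2 mg/ml tRNA and pyrophosphatase. Reaction was started with 500 µM ATP and quenched within the linear zone, then TCA-precipitated and counted. Ki app came from Greco-Hakala fits.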

Staphylococcus aureus = test: Antibacterial activity against Staphylococcus aureus ATCC 65381 up to 100 uM after 18 to 24 hrs by two fold serial dilution method; type: functional, organism-based
Method in brief: (§4)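 Broth microdilution, twofold series from 100 µM down to 0.39 µM, in LB medium. MIC50 was taken as the lowest concentration giving 50% growth inhibition after 18-24 h incubation at 37.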

[2] = system: Staphylococcus epidermidis; test: Antibacterial activity against Staphylococcus epidermidis RP62A up to 100 uM after 18 to 24 hrs by two fold serial dilution method; type: functional, organism-based; method in brief: as §4
Kocuria rhizophila = test: Antibacterial activity against Kocuria rhizophila ATCC 9341 up to 100 uM after 18 to 24 hrs by two fold serial dilution method; type: functional, organism-based; conditions: DC2201; method in brief: as §4
Escherichia coli = test: Antibacterial activity against Escherichia coli NCIB 8743 up to 100 uM after 18 to 24 hrs by two fold serial dilution method; type: functional, organism-based; method in brief: as §4
Pseudomonas aeruginosa = test: Antibacterial activity against Pseudomonas aeruginosa PAO1 up to 100 uM after 18 to 24 hrs by two fold serial dilution method; type: functional, organism-based; method in brief: as §4
Leucine--tRNA ligase = Leucine--tRNA ligase (Escherichia coli (strain K12), UniProt P07813); test: Inhibition of Escherichia coli BL21(DE3) Leucyl-tRNA synthetase assessed as reduction in tRNA aminoacylation preincubated for 10 mins with Escherichia coli tRNA and 14C-labeled leucine followed by ATP addition by liquid scintillation counting method; conditions: read-out: Ki(app)
[3] = target: Serine--tRNA ligase (Escherichia coli (strain K12)) (UniProt P0A8L1); test: Inhibition of Serine-tRNA synthetase in Escherichia coli K-12 BW28357 S30 extract assessed as reduction in tRNA aminoacylation at 2.5 uM preincubated for 5 mins followed by Escherichia coli tRNA and 14C-labeled serine addition measured after 5 mins by liquid scintillation counting method; method in brief: as §2
Serine--tRNA ligase = Serine--tRNA ligase (Escherichia coli (strain K12), UniProt P0A8L1); test: Inhibition of Escherichia coli BL21(DE3) Seryl-tRNA synthetase assessed as reduction in tRNA aminoacylation preincubated for 10 mins with Escherichia coli tRNA and 14C-labeled serine followed by ATP addition by liquid scintillation counting method; conditions: read-out: Ki(app); method in brief: as §3
[4] = target: T1, Tyrosine--tRNA ligase (Escherichia coli (strain K12)) (UniProt P0AGJ9); test: as §1, with “Tyrosyl-tRNA” for “Glycyl-tRNA”, “tyrosine” for “glycine”, “method relative to control” for “method”; method in brief: as §2
T1 sequence (whole entry): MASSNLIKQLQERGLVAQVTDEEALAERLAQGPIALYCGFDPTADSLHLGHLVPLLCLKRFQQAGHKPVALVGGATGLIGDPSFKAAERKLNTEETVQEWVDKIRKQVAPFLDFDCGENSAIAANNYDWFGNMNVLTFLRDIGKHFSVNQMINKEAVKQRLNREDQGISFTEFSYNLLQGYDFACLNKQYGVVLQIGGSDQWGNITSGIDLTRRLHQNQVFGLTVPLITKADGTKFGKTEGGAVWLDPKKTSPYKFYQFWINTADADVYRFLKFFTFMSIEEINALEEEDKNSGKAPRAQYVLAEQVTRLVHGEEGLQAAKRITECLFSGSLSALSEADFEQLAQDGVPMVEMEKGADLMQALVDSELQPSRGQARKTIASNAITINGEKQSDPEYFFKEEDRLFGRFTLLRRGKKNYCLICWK

Tyrosine--tRNA ligase = target: T2, Tyrosine--tRNA ligase (Escherichia coli (strain K12), UniProt P0AGJ9); test: Inhibition of Escherichia coli BL21(DE3) Tyrosyl-tRNA synthetase assessed as reduction in tRNA aminoacylation preincubated for 10 mins with Escherichia coli tRNA and 14C-labeled tyrosine followed by ATP addition by liquid scintillation counting method; conditions: read-out: Ki(app); method in brief: as §3
T2 sequence (P0AGJ9 whole entry): T1 sequence (whole entry)

[5] = target: Aspartate--tRNA ligase (Escherichia coli (strain K12)) (UniProt P21889); test: Inhibition of Aspartate-tRNA synthetase in Escherichia coli K-12 BW28357 S30 extract assessed as reduction in tRNA aminoacylation at 2.5 uM preincubated for 5 mins followed by Escherichia coli tRNA and 14C-labeled aspartic acid addition measured after 5 mins by liquid scintillation counting method; method in brief: as §2
Aspartate--tRNA ligase = Aspartate--tRNA ligase (Escherichia coli (strain K12), UniProt P21889); test: Inhibition of Escherichia coli BL21(DE3) Aspartyl-tRNA synthetase assessed as reduction in tRNA aminoacylation preincubated for 10 mins with Escherichia coli tRNA and 14C-labeled aspartic acid followed by ATP addition by liquid scintillation counting method; conditions: read-out: Ki(app); method in brief: as §3
[6] = target: Isoleucine--tRNA ligase (Escherichia coli K-12) (UniProt P00956); test: as §1, with “Isoleucyl-tRNA” for “Glycyl-tRNA”, “isoleucine” for “glycine”, “method relative to control” for “method”; method in brief: as §2
Isoleucine--tRNA ligase = Isoleucine--tRNA ligase (Escherichia coli K-12, UniProt P00956); test: Inhibition of Escherichia coli BL21(DE3) Isoleucyl-tRNA synthetase assessed as reduction in tRNA aminoacylation preincubated for 10 mins with Escherichia coli tRNA and 14C-labeled isoleucine followed by ATP addition by liquid scintillation counting method; conditions: read-out: Ki(app); method in brief: as §3
Isoleucine--tRNA ligase, sequence (P00956 whole entry): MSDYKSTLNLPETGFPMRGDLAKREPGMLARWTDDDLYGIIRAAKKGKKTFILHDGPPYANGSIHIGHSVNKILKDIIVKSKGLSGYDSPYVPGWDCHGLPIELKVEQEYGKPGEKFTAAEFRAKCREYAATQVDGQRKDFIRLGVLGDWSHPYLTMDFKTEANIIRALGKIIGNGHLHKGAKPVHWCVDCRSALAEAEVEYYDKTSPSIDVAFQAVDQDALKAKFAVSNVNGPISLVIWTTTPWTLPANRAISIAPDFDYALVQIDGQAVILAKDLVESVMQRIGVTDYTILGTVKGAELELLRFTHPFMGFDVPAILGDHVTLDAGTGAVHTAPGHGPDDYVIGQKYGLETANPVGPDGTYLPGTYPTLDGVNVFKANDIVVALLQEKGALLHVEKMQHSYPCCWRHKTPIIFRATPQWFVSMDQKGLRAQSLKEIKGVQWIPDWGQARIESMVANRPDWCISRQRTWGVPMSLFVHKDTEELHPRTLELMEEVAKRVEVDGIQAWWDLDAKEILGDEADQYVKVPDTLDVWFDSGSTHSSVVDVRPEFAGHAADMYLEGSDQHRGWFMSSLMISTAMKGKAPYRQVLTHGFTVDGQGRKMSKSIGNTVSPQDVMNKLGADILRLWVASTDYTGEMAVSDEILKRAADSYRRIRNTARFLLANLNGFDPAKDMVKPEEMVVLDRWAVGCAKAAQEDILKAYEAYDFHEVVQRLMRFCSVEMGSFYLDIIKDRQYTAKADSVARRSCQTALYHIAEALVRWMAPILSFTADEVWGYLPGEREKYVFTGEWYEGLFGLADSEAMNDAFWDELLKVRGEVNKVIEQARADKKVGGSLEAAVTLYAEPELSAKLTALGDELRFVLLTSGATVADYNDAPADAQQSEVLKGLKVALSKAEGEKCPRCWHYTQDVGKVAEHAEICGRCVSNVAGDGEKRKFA

Serine--tRNA ligase, sequence (P0A8L1 whole entry): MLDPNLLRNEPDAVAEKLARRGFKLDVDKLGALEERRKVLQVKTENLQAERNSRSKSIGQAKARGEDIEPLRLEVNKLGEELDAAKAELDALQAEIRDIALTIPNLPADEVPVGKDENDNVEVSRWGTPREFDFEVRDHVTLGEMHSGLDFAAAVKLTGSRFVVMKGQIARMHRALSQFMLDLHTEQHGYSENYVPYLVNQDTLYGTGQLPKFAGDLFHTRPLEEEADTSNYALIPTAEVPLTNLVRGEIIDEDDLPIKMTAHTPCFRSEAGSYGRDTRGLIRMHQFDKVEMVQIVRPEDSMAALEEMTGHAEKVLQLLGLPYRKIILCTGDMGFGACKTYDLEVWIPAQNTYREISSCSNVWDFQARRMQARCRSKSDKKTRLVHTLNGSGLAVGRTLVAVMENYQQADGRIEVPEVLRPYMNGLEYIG
Serine--tRNA ligase (Escherichia coli (strain K12)), sequence (P0A8L1 whole entry, looked up): as the sequence (P0A8L1 whole entry) above
Isoleucine--tRNA ligase (Escherichia coli K-12), sequence (P00956 whole entry): as the sequence (P00956 whole entry) above
Aspartate--tRNA ligase, sequence (P21889 whole entry): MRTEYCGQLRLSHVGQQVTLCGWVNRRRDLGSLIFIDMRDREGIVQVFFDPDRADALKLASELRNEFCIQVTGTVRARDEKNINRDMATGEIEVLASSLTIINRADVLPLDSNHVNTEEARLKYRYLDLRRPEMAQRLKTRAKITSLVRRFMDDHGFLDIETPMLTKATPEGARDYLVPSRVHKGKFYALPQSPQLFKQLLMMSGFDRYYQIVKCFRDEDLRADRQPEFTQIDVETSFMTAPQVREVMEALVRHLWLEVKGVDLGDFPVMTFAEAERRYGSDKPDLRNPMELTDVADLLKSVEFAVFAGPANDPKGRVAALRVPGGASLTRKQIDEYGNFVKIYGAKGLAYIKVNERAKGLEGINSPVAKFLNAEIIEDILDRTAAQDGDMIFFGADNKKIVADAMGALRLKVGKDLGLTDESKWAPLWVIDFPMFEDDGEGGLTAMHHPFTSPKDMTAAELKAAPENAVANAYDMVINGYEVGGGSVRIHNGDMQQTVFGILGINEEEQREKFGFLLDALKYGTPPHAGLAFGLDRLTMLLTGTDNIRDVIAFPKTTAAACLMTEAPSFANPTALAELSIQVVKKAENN
Aspartate--tRNA ligase (Escherichia coli (strain K12)), sequence (P21889 whole entry, looked up): as the sequence (P21889 whole entry) above
Leucine--tRNA ligase, sequence (P07813 whole entry): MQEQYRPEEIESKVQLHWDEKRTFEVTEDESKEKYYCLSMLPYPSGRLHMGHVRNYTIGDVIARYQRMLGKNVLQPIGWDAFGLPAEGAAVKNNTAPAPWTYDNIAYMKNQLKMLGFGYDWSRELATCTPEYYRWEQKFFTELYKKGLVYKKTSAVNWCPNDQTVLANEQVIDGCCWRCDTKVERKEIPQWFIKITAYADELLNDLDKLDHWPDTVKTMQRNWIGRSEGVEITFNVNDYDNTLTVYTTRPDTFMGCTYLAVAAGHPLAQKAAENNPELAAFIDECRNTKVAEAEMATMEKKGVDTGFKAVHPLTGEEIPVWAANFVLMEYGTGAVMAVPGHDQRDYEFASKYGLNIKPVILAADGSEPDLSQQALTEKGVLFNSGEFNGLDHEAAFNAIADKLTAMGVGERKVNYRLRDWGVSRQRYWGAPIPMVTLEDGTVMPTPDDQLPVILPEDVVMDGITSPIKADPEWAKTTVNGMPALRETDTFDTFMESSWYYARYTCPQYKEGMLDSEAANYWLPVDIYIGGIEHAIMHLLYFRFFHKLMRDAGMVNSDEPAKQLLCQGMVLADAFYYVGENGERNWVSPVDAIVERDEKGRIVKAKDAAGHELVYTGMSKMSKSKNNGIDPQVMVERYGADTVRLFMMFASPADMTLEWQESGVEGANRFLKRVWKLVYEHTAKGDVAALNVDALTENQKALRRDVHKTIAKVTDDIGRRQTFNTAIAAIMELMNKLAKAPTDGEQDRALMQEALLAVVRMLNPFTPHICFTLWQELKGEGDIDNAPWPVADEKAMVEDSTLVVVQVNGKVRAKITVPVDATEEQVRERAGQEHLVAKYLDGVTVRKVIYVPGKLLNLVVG

Row | Compound | inhibition (Escherichia coli K-12) | Ki (Leucine--tRNA ligase) [nM] | inhibition [3] | Ki (Serine--tRNA ligase) [nM] | inhibition [4] | Ki (Tyrosine--tRNA ligase) [nM] | inhibition [5] | Ki (Aspartate--tRNA ligase) [nM] | inhibition [6] | Ki (Isoleucine--tRNA ligase) [nM] | Ki [1] [nM] | Activity (Staphylococcus aureus) | Activity [2] | Activity (Kocuria rhizophila) | Activity (Escherichia coli) | Activity (Pseudomonas aeruginosa)
1 | NCC(=O)NS(=O)(=O)OC[C@H]1O[C@@H](n2cnc3c(N)ncnc32)[C@H](O)[C@@H]1O | Active | – | – | – | – | – | – | – | – | – | 148 | inactive | inactive | inactive | inactive | inactive
2 | Nc1ncnc2c1ncn2[C@@H]1O[C@H](COS(=O)(=O)NC(=O)[C@@H](N)CO)[C@@H](O)[C@H]1O | – | – | Active | 0.18 | – | – | – | – | – | – | – | inactive | inactive | inactive | inactive | inactive
3 | Nc1ncnc2c1ncn2[C@@H]1O[C@H](COS(=O)(=O)NC(=O)[C@@H](N)Cc2ccc(O)cc2)[C@@H](O)[C@H]1O | – | – | – | – | Active | 2.93 | – | – | – | – | – | inactive | inactive | inactive | inactive | inactive
4 | CC(C)C[C@H](N)C(=O)NS(=O)(=O)OC[C@H]1O[C@@H](n2cnc3c(N)ncnc32)[C@H](O)[C@@H]1O | – | – | – | – | – | – | – | – | – | – | – | inactive | inactive | inactive | inactive | inactive
5 | Nc1ncnc2c1ncn2[C@@H]1O[C@H](COS(=O)(=O)NC(=O)[C@@H](N)CC(=O)O)[C@@H](O)[C@H]1O | – | – | – | – | – | – | Active | 0.052 | – | – | – | inactive | inactive | inactive | inactive | inactive
6 | NCC(=O)NS(=O)(=O)OC[C@H]1O[C@@H](n2cnc3c(N)nccc32)[C@H](O)[C@@H]1O | inactive | – | – | – | – | – | – | – | – | – | > 2000 | inactive | inactive | inactive | inactive | inactive
7 | Nc1nccc2c1ncn2[C@@H]1O[C@H](COS(=O)(=O)NC(=O)[C@@H](N)CC(=O)O)[C@@H](O)[C@H]1O | – | – | – | – | – | – | inactive | 25.3 | – | – | – | inactive | inactive | inactive | inactive | inactive
8 | Nc1nccc2c1ncn2[C@@H]1O[C@H](COS(=O)(=O)NC(=O)[C@@H](N)Cc2ccc(O)cc2)[C@@H](O)[C@H]1O | – | – | – | – | 40 to 50% | 29.9 | – | – | – | – | – | inactive | inactive | inactive | inactive | inactive

Continued, in another order:

Row | inhibition (Escherichia coli K-12) | Ki (Leucine--tRNA ligase) [nM] | inhibition [3] | Ki (Serine--tRNA ligase) [nM] | inhibition [4] | Ki (Tyrosine--tRNA ligase) [nM] | inhibition [5] | Ki (Aspartate--tRNA ligase) [nM] | inhibition [6] | Ki (Isoleucine--tRNA ligase) [nM] | Compound | Ki [1] [nM] | Activity (Staphylococcus aureus) | Activity [2] | Activity (Kocuria rhizophila) | Activity (Escherichia coli) | Activity (Pseudomonas aeruginosa)
9 | – | 0.654 | – | – | – | – | – | – | – | – | CC(C)C[C@H](N)C(=O)NS(=O)(=O)OC[C@H]1O[C@@H](n2cnc3c(N)nccc32)[C@H](O)[C@@H]1O | – | inactive | inactive | inactive | inactive | inactive
10 | – | – | inactive | 523 | – | – | – | – | – | – | Nc1nccc2c1ncn2[C@@H]1O[C@H](COS(=O)(=O)NC(=O)[C@@H](N)CO)[C@@H](O)[C@H]1O | – | inactive | inactive | inactive | inactive | inactive
11 | – | – | – | – | – | – | – | – | 40 to 50% | 213 | CC[C@H](C)[C@H](N)C(=O)NS(=O)(=O)OC[C@H]1O[C@@H](n2cnc3c(N)nccc32)[C@H](O)[C@@H]1O | – | inactive | inactive | inactive | inactive | inactive
12 | – | – | – | – | – | – | – | – | Active | 1.92 | CC[C@H](C)[C@H](N)C(=O)NS(=O)(=O)OC[C@H]1O[C@@H](n2cnc3c(N)ncnc32)[C@H](O)[C@@H]1O | – | inactive | inactive | inactive | inactive | inactive
